# Assay results gathered from unrelated publications.
# Each line is one published result; the experiments were not run side by side.
# Target: Serine/threonine-protein kinase TAO1 (TAOK1, Homo sapiens, UniProt Q7L7X3)
# Residues used in one study (Q7L7X3 1-1001): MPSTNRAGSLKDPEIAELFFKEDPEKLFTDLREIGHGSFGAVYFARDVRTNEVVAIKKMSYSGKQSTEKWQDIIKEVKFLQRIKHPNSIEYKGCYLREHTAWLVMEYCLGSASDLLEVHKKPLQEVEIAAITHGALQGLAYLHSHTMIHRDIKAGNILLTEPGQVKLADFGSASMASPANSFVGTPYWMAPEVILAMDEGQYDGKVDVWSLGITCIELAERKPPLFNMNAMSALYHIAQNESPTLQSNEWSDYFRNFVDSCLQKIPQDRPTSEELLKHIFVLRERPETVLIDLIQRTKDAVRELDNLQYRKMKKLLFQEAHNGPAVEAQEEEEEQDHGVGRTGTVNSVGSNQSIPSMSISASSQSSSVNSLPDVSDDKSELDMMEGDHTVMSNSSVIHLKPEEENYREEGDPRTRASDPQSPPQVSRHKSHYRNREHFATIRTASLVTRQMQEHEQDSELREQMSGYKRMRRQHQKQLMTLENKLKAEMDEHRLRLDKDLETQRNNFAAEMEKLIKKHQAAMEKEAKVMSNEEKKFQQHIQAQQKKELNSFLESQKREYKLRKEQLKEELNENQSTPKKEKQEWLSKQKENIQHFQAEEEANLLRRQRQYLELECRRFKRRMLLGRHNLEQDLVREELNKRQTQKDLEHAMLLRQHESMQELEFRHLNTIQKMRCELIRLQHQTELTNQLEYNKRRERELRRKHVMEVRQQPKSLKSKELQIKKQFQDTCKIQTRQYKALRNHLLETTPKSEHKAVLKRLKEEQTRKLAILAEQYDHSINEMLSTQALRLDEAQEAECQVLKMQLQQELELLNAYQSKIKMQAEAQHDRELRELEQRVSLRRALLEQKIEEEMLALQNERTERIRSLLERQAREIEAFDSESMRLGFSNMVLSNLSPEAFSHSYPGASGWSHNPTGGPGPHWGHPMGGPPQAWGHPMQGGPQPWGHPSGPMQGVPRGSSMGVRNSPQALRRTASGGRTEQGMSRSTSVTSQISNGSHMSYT
SMILES,effect on,mode,technique,tested at,endpoint,value
COc1cc(/C=C/C(=O)CC(=O)/C=C/c2ccc(O)c(OC)c2)ccc1O,enzyme activity,inhibitor,,1 µM,activity vs control,84%
COc1cc(Cl)c(C(=O)N[C@@H](CN[C@H]2CC[C@@H](N)CC2)Cc2ccc(C#N)cc2)cc1-c1ccc(CN[C@H](C)c2ccc(C)cc2)o1,enzyme activity,inhibitor,,1 µM,remaining activity,97%
Oc1cccc(-c2nc(N3CCOCC3)c3oc4ncccc4c3n2)c1,enzyme activity,inhibitor,,10 µM,remaining activity,84%
O=C1NC(=O)c2cc(Nc3ccc(F)cc3)c(Nc3ccc(F)cc3)cc21,cell-free assay,,,0.5 µM,remaining signal,90.3%
O=C(Nc1cnn(-c2csc(C(=O)NC3COC3)c2)c1)Nc1c(F)cccc1Cl,enzyme activity,inhibitor,,5 µM,remaining activity,90.6%
O=C(Nc1cccnn1)N1CC(C/C=C/c2cncc(Oc3ccc(C(F)(F)F)cn3)n2)C1,cell-free assay,,competition with immobilised ligand,1 µM,remaining binding,91%
FC(F)(F)Oc1cccc(-c2cnc3ccc(-c4ccncc4)nn23)c1,enzyme activity,inhibitor,radiometric,5 µM,activity vs control,87%
Cc1cnc(NC2CCOCC2)nc1-n1cnc(C(=O)NC(CN)c2cc(F)cc(Cl)c2)c1 (stereo not drawn),enzyme activity,inhibitor,radiometric,1 µM,remaining activity,67%
Clc1ccc(Nc2nnc(Cc3ccncc3)c3ccccc23)cc1,cell-free assay,,,0.5 µM,remaining signal,98.7%
Cn1c(=O)n(-c2ccc(C(C)(C)C#N)cc2)c2c3cc(-c4cnc5ccccc5c4)ccc3ncc21,enzyme activity,inhibitor,,10 µM,remaining activity,81%
O=C(N1CCS(=O)(=O)CC1)N1C[C@H](c2ccc(OC(F)(F)F)cc2)C[C@H](c2nc(C3CC3)no2)C1,cell-free assay,,competition with immobilised ligand,1 µM,remaining binding,100%
Nc1ncnc2occ(-c3ccc(NC(=O)Nc4cc(C(F)(F)F)ccc4F)cc3)c12,cell-free assay,inhibitor,,20 µM,remaining signal,0.3%
Cc1nc(C2CCN(C(=O)c3ccc(OC(F)(F)F)cc3N)CC2)c2ncc(N3CCN(C)CC3)cc2n1,cell-free assay,,competition with immobilised ligand,1 µM,remaining binding,100%
Cc1sc(C(=O)NC2COC2)cc1-n1cc(NC(=O)Nc2c(F)cccc2Cl)cn1,enzyme activity,inhibitor,,10 µM,remaining activity,108%
Cc1ccc(NC(=O)c2ccc(C)c(C(F)(F)F)c2)cc1C#Cc1nn(C2CCC(O)CC2)c2ncnc(N)c12 (stereo not drawn),cell-free assay,,,10 µM,remaining signal,18%
COc1ccc2cc(OCC3(C(=O)O)CN(C(=O)c4ccc(F)cc4)C3)ccc2c1,cell-free assay,,competition with immobilised ligand,1 µM,remaining binding,100%
O=C1Nc2ccc(Cl)cc2C1=Cc1cc(Cl)c(O)c(Cl)c1,cell-free assay,,,0.5 µM,remaining signal,71.6%
C[C@H](c1ccnc(Nc2nc3ccc(-c4cc(N(C)C)ncn4)cc3[nH]2)c1)N1CCN(C(=O)CC(F)(F)F)CC1,cell-free assay,,competition with immobilised ligand,0.1 µM,remaining binding,100%
COc1cc(Nc2cnc(C#N)c(O[C@H](C)CN(C)C)n2)ncc1-c1cnn(C)c1,enzyme activity,inhibitor,radiometric,10 µM,remaining activity,75%
CNC(=O)Nc1ccc2c(c1)CC[C@@]21OC(=O)N(CC(=O)N(Cc2ccc(F)cc2)[C@@H](C)C(F)(F)F)C1=O,cell-free assay,,competition with immobilised ligand,1 µM,remaining binding,94%
Cc1ccc(C(=O)NCc2ccsc2)cc1C#Cc1cn(C(C)C)c2ncnc(N)c12,enzyme activity,inhibitor,,1 µM,activity vs control,48%
